Data published in ChEMBL document CHEMBL1140759, “Synthesis, anti-Toxoplasma gondii and antimicrobial activities of benzaldehyde 4-phenyl-3-thiosemicarbazones and 2-[(phenylmethylene)hydrazono]-4-oxo-3-phenyl-5-thiazolidineacetic acids” (Bioorg Med Chem, 2008).
Converted amounts (≈) assume the structure as drawn.

Experiments:
Toxoplasma gondii [1] = assay: Antiparasitic activity against Toxoplasma gondii infected african green monkey Vero cells at 2 mM assessed as infected cells; assay type: functional
In short: (§1)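 Vero cells were infected with RH-strain tachyzoites (5:1 parasite:cell) for 1 h, washed with PBS, and grown 24 h at 37 °C in medium 199 with 5% FCS. Compound was then added for 24 h. Cells were fixed with Bouin's, stained with Giemsa, and at least 400 cells were counted by light microscopy for the percentage infected. Hydroxyurea and sulfadiazine served as references.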

Staphylococcus aureus [2] = assay: Antimicrobial activity against Staphylococcus aureus at 300 ug/disc; assay type: functional; conditions: read-out: IZ
In short: (§2)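 Disc diffusion on agar plates inoculated with a standardized microbial suspension, with paper discs carrying known compound amounts. DMSO-only discs served as negative controls, and chloramphenicol, rifampicin (bacteria) or nistatin (fungi) as references. The read-out is the mean inhibition zone diameter in mm. Each run was done three times and repeated if results differed.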

Enterococcus faecalis [3] = assay: Antimicrobial activity against Streptococcus faecalis at 300 ug/disc; assay type: functional; conditions: read-out: IZ; in short: as §2
Toxoplasma gondii [4] = assay: Antiparasitic activity against Toxoplasma gondii infected african green monkey Vero cells at 8 mM assessed as infected cells; assay type: functional; in short: as §1
Escherichia coli = assay: Antimicrobial activity against Escherichia coli at 300 ug/disc; assay type: functional; conditions: read-out: IZ; in short: as §2
Candida [5] = assay: Antimicrobial activity against Candida sp. IMUR1224 at 300 ug/disc; assay type: functional; conditions: read-out: IZ; in short: as §2
Bacillus subtilis = assay: Antimicrobial activity against Bacillus subtilis at 300 ug/disc; assay type: functional; conditions: read-out: IZ; in short: as §2
Candida [6] = assay: Antimicrobial activity against Candida sp. IMUR4249; assay type: functional
In short: (§3)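 Tube dilution MIC, run on compounds with a disc-diffusion zone of at least 18 mm. The DMSO stock (1 mg/mL) was serially diluted to 10–220 µg/mL final in medium, and strains were inoculated at 10^8/mL. Media were tryptic soy or nutrient agar for bacteria and Sabouraud liquid for fungi, incubated 24–48 h at 37 °C (bacteria) or 30 °C (fungi). MIC is the lowest concentration giving clear tubes.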

Toxoplasma gondii [7] = assay: Inhibition of intracellular parasite Toxoplasma gondii; assay type: functional, organism-based
In short: (§4)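 Infected Vero cultures were exposed to compound at 0.01–30 mM for 24 h, in triplicate per assay. IC50 for infected cells and intracellular parasites was derived by non-linear regression, using trypan blue exclusion.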

Candida albicans = assay: Antimicrobial activity against Candida albicans at 300 ug/disc; assay type: functional; conditions: read-out: IZ; in short: as §2
Saccharomyces cerevisiae = assay: Antimicrobial activity against Saccharomyces cerevisiae at 300 ug/disc; assay type: functional; conditions: read-out: IZ; in short: as §2
Toxoplasma gondii [8] = assay: Antiparasitic activity against Toxoplasma gondii infected african green monkey Vero cells at 5 mM assessed as infected cells; assay type: functional; in short: as §1
Micrococcus luteus = assay: Antimicrobial activity against Micrococcus luteus at 300 ug/disc; assay type: functional; conditions: read-out: IZ; in short: as §2
Toxoplasma gondii [9] = assay: Inhibition of Toxoplasma gondii infected in african green monkey Vero cells; assay type: functional, organism-based; in short: as §4
Mycolicibacterium phlei = assay: Antimicrobial activity against Mycobacterium phlei at 300 ug/disc; assay type: functional; conditions: read-out: IZ; in short: as §2
[10] = test system: Mycolicibacterium smegmatis; assay: Antimicrobial activity against Mycobacterium smegmatis at 300 ug/disc; assay type: functional; conditions: read-out: IZ; in short: as §2
[11] = test system: Mycobacterium tuberculosis; assay: Antimicrobial activity against Mycobacterium tuberculosis at 300 ug/disc; assay type: functional; conditions: read-out: IZ
In short: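 Agar disc diffusion: paper discs loaded with compound placed on agar plates seeded with a standardised microbial suspension. DMSO-only discs served as negative control. Chloramphenicol and rifampicin (bacteria) or nistatin (fungi) gave reference zones. Read-out was mean zone of inhibition diameter (mm). Each experiment was run three times and repeated if results differed.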

Toxoplasma gondii [12] = assay: Antiparasitic activity against Toxoplasma gondii infected african green monkey Vero cells at 20 mM assessed as infected cells; assay type: functional; in short: as §1
[13] = test system: Mycobacterium tuberculosis; assay: Antimicrobial activity against Mycobacterium tuberculosis; assay type: functional
Toxoplasma gondii [14] = assay: Antiparasitic activity against Toxoplasma gondii infected african green monkey Vero cells at 0.1 mM assessed as infected cells; assay type: functional; in short: as §1
Vero = assay: Inhibition of uninfected african green monkey Vero cells; assay type: cell-based; conditions: Chlorocebus sabaeus
Klebsiella pneumoniae = assay: Antimicrobial activity against Klebsiella pneumoniae at 300 ug/disc; assay type: functional; conditions: read-out: IZ; in short: as §2
Candida [15] = assay: Antimicrobial activity against Candida sp. IMUR720 at 300 ug/disc; assay type: functional; conditions: read-out: IZ; in short: as §2
Candida [16] = assay: Antimicrobial activity against Candida sp. IMUR4249 at 300 ug/disc; assay type: functional; conditions: read-out: IZ; in short: as §2
Staphylococcus aureus [17] = assay: Antimicrobial activity against Staphylococcus aureus; assay type: functional; in short: as §3
[18] = test system: Mycolicibacterium smegmatis; assay: Antimicrobial activity against Mycobacterium smegmatis; assay type: functional; in short: as §3
Enterococcus faecalis [19] = assay: Antimicrobial activity against Streptococcus faecalis; assay type: functional; in short: as §3

| Compound | Activity (Toxoplasma gondii [1]) | zone of inhibition at 300 µg/disc (Staphylococcus aureus [2]) | zone of inhibition at 300 µg/disc (Enterococcus faecalis [3]) | Activity (Toxoplasma gondii [4]) | zone of inhibition at 300 µg/disc (Escherichia coli) | zone of inhibition at 300 µg/disc (Candida [5]) | zone of inhibition at 300 µg/disc (Bacillus subtilis) | IC50 (Toxoplasma gondii [7]) | zone of inhibition at 300 µg/disc (Candida albicans) | zone of inhibition at 300 µg/disc (Saccharomyces cerevisiae) | Activity (Toxoplasma gondii [8]) | zone of inhibition at 300 µg/disc (Micrococcus luteus) | IC50 (Toxoplasma gondii [9]) | zone of inhibition at 300 µg/disc (Mycolicibacterium phlei) | zone of inhibition at 300 µg/disc [10] | zone of inhibition at 300 µg/disc [11] | Activity (Toxoplasma gondii [12]) | MBC [13] | MIC [13] | Activity (Toxoplasma gondii [14]) | also measured |
| --- | --- | --- | --- | --- | --- | --- | --- | --- | --- | --- | --- | --- | --- | --- | --- | --- | --- | --- | --- | --- | --- |
| O=C(O)CC1S/C(=N\N=C\c2ccc(Cl)c(Cl)c2)N(c2ccccc2)C1=O (stereo unspecified) | 0% | 11 mm | 11 mm | 0% | < 7 mm | < 7 mm | 16 mm | 1000 µM | 7 mm | < 7 mm | 0% | 19 mm | 1500 µM | 12 mm | 13 mm | 18 mm | 0% | 90 mg/L (≈ 213 µM) | 100 mg/L (≈ 237 µM) | 101% | MFC (Candida [6]): 100 mg/L (≈ 237 µM); MIC (Candida [6]): 120 mg/L (≈ 284 µM); IC50 (Vero): 4000 µM; zone of inhibition at 300 µg/disc (Klebsiella pneumoniae): < 7 mm; zone of inhibition at 300 µg/disc (Candida [15]): < 7 mm; zone of inhibition at 300 µg/disc (Candida [16]): 21 mm |
| CC(C)(C)c1cc(/C=N/N=C2\SC(CC(=O)O)C(=O)N2c2ccccc2)cc(C(C)(C)C)c1O (stereo unspecified) | 0% | 26 mm | 18 mm | 0% | < 7 mm | < 7 mm | 19 mm | 1000 µM | 9 mm | < 7 mm | 0% | 22 mm | 1000 µM | 16 mm | 26 mm | 23 mm | 0% | 100 mg/L (≈ 208 µM) | 110 mg/L (≈ 228 µM) | 53.55% | MBC (Staphylococcus aureus [17]): 45 mg/L (≈ 93.4 µM); MIC (Staphylococcus aureus [17]): 50 mg/L (≈ 104 µM); MBC [18]: 140 mg/L (≈ 291 µM); MIC [18]: 150 mg/L (≈ 311 µM); MBC (Enterococcus faecalis [19]): 190 mg/L (≈ 395 µM); MIC (Enterococcus faecalis [19]): 200 mg/L (≈ 415 µM); IC50 (Vero): 1000 µM; zone of inhibition at 300 µg/disc (Klebsiella pneumoniae): < 7 mm; zone of inhibition at 300 µg/disc (Candida [15]): < 7 mm; zone of inhibition at 300 µg/disc (Candida [16]): < 7 mm |
